Assay outcomes: PubChem, several laboratories
Mdm2 ligase inh: MDM2-luciferase reporter signal enhancers, primary screen, MDM2 E3 ligase inhibitor project, cell-based, luminescence, 1536-well. E3 ubiquitin-protein ligase Mdm2 (Homo sapiens), Q00987. cell-based MDM2 ubiquitination luciferase reporter, 2 h; 0 = plate control, 100 = twice control, blank-subtracted. signal enhancement, % at 5 µM. 210,000 compounds, 0.11% hits;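 active means signal enhancement of 30% or more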;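 further: luminescence tracks abundance of the self-degrading MDM2-luciferase fusion protein; higher signal means inhibition of MDM2 E3 ligase activity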
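Buffer or medium: Cells held in DMEM | Assay system: Stable mammalian line carrying autodegrading MDM2–luciferase fusion reporter | Quantity: 2000 cells/well | Times: 4 h settle plus 2 h compound, 37 °C | Doses: One concentration, 5 µM, with 0.2% DMSO | Technique: Luminescence with SteadyLite reagent, 15 min at room temperature | Benchmarks: Plate controls and plate blanks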
NPY-Y1 PAM-ag: NPY-Y1 receptor potentiators or agonists, primary screen, cell-based; Neuropeptide Y receptor type 1 (Homo sapiens), P25929; NPY-Y1 expressing cells, potentiator/agonist activation; activation, % at 3.6 µM; 220,000 compounds, 0.37% hits; in the data active means activation above about 33%, passing the limit was not always enough;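 further: cells stimulated with NPY at EC10 then isoproterenol at EC100; 0% = low agonist plus stimulus and 100% = saturating agonist plus stimulus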
NPY-Y2 PAM-ag: NPY-Y2 potentiators or agonists, primary screen, cell-based; Neuropeptide Y receptor type 2 (Homo sapiens), P49146; cells expressing NPY-Y2, potentiator/agonist read-out; activation, % at 3.6 µM; 220,000 compounds, 0.45% hits; AID 1359, 2008; in the data active means activation above about 27%;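 further: cells stimulated with NPY near EC25 plus isoproterenol at EC100; 0% = vehicle plus submaximal agonist and 100% = vehicle plus saturating agonist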
Target sequence (P49146 whole entry, looked up): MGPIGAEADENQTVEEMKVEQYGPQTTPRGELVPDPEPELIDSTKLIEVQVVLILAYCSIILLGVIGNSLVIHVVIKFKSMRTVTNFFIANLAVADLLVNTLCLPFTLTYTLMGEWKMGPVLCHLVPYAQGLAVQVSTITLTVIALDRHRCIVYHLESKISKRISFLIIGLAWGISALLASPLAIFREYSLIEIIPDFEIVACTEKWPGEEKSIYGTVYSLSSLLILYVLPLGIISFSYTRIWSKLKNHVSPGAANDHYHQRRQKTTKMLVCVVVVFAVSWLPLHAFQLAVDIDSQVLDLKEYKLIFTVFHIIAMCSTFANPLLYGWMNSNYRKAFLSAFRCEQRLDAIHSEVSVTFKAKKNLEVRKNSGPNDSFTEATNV
Measles CPE: compounds protecting cells from measles virus cytopathic effect, primary screen, measles RdRp inhibitor project, single point, MLSMR library, absorbance; Measles virus-infected cells, CPE protection; protection (pct of control), % at 4 µM; 140,000 compounds, 1.5% hits; in the data active means protection mostly above about 24%, no sharp cut-off; inactive means mostly below about 26%
NPY-Y2 antag: NPY-Y2 receptor antagonists, primary screen, cell-based; Neuropeptide Y receptor type 2 (Homo sapiens), P49146; NPY-Y2 expressing cells, antagonist mode; inhibition, % at 2.7 µM; 140,000 compounds, 0.99% hits; AID 793, 2007; in the data active means inhibition above about 17%;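 further: 0% = vehicle with agonist challenge and 100% = reference antagonist with challenge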
NPY-Y1 antag: NPY-Y1 receptor antagonists, primary screen, cell-based | Neuropeptide Y receptor type 1 (Homo sapiens), P25929 | HEK293-CNG Y1 cells, membrane potential fluorescence; NPY at EC95, then isoproterenol | inhibition, % at 3.6 µM | 200,000 compounds, 1% hits | AID 1040, 2008;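 active means inhibition above the campaign mean inhibition of all tested compounds plus 3 SD, cut at about 20% in these data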;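 further: 0% = DMSO wells given NPY plus isoproterenol and 100% = isoproterenol alone without NPY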
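System: HEK293 cells with Y1 receptor plus CNG channel / Probe or stimulus: NPY 25 nM then isoproterenol 1 µM plus Ro 20-1724 25 µM / Compound: one concentration, 3.6 µM, in 0.4% DMSO / Schedule: compound incubation 1 h at room temperature, readout 45 min post-stimulation / Measured by: membrane potential fluorescence / Read-out: % inhibition of NPY effect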
Numbers without * were called inactive; nt = no result shown. In the library only some 2.8% were active in any assay of this set; here they are far more common.

SMILES | Mdm2 ligase inh | NPY-Y1 PAM-ag | NPY-Y2 PAM-ag | Measles CPE | NPY-Y2 antag | NPY-Y1 antag
CCNc1nc(NC(C)C)nc(SCCOC(=O)c2ccccc2)n1 | -3 | -12 | -10 | 2 | 2 | -3
COc1cc(C(=O)Nc2nc(C)cc(C)n2)cc(OC)c1OC | -11 | 17 | 12 | nt | nt | nt
CC/C(=N\NS(C)(=O)=O)c1ccccc1 | -9 | -25 | -7 | 5 | 0 | -4
O=C(CSc1nnc(Cc2ccccc2)o1)Nc1ccc2c(c1)OCO2 | 4 | -3 | -4 | 20* | 6 | 10
COCCCNC(=O)c1ccc([N+](=O)[O-])c(Cl)c1 | -7 | 6 | 1 | 36* | 1 | 1
Cc1ccc(NC(=O)N2N=C(c3ccc(F)cc3)CC2c2ccc(F)cc2)cc1 (stereo unspecified) | 6 | 7 | 6 | 8 | 4 | 9
NC(=O)CC(NC(=O)OCc1ccccc1)C(=O)O (stereo unspecified) | -19 | 12 | 4 | 23 | 1 | 1
c1ccc(CNc2nc(CN3CCOCC3)nc3scc(-c4ccccc4)c23)cc1 | -8 | -30 | -17 | 16 | 19* | 27*
C=CCn1c(C)cc(C(=O)COc2nncc3ccccc23)c1C | -11 | -4 | 8 | 46* | -2 | 2
CN(Cc1ccccc1)Cc1nc2c(c(=O)n(C)c(=O)n2C)n1CCc1ccccc1 | nt | -36 | -7 | nt | 23* | 22*
CC1(C)Cc2c(sc3c2c(=O)n(-c2cccc(Cl)c2)c(=O)n3CC(N)=O)CO1 | -7 | 9 | 9 | nt | nt | nt
CCN(CC)S(=O)(=O)c1ccc(N=NC2=C(O)CC(C)(C)CC2=O)cc1 | 2 | 8 | 1 | 27 | -1 | -1
Cc1nc2ncnn2c(N2CCN(C(c3ccccc3)c3ccccc3)CC2)c1C | -10 | 8 | 20 | 53* | 3 | 1
CCOC(=O)c1nnsc1N | -10 | 3 | 6 | nt | nt | nt
CCN(C(=O)COC(=O)c1ccc(Br)o1)C1CCCCC1 | -15 | -6 | -16 | nt | nt | 10
CCOC(=O)Cc1csc(NC(=O)c2ccc(S(=O)(=O)N3CCCCC3)cc2)n1 | 4 | 5 | 13 | 39* | -2 | 0
COc1cccc(C2=NOC(C(=O)NCc3ccco3)C2)c1 (stereo unspecified) | 2 | -13 | -10 | 7 | 3 | 11
CC(C)Cn1c(-c2ccccc2)nc2ccccc2c1=O | -9 | -9 | -14 | 26 | 1 | 2
O=S(=O)(NCc1ccccc1)c1cccc2cccnc12 | -15 | -3 | 1 | 43* | 3 | -1
O=C(Nc1ccc2ncccc2c1)c1cc(Cl)ccc1Cl | -28 | -1 | -12 | nt | nt | 3
COc1cc(/C=N/n2c(C)n[nH]c2=S)ccc1OCc1ccc(F)cc1 | 3 | -25 | -4 | 122* | 5 | 5
Cc1c(C(=O)NN2CCCCC2)nn(-c2ccc(Cl)cc2Cl)c1-c1ccc(I)cc1 | nt | -18 | -7 | nt | nt | -3
O=C(NC1CCCCC1)NC1CC2CCC(C1)N2C(=O)NC1CCCCC1 (stereo unspecified) | -14 | 10 | 17 | 25* | 5 | -4
COc1ccc(C(=O)Nc2ccc(/C(C)=N/NC(=O)c3ccccc3O)cc2)cc1OC | nt | 2 | 0 | 45* | -3 | 3
CN1CCN(CCCN(Cc2cccs2)C(=S)Nc2ccc(Cl)cc2)CC1 | -22 | 11 | 9 | nt | nt | 2
Nc1cccc2c1C(=O)N(C(=O)/C=C/c1cccc(Br)c1)C2=O | 35* | -20 | 5 | nt | nt | nt
Cc1ccc(S(=O)(=O)Oc2ccc3c(c2)O/C(=C\c2cccnc2)C3=O)cc1 | -5 | -16 | 4 | 33* | -3 | -8
O=C(c1ccccc1F)N(NC(=O)C(O)(c1ccccc1)c1ccccc1)c1ccccc1 | -20 | -47 | -2 | 5 | 30* | 39*
CC(C)CCOC(=O)/C(=C/c1ccco1)NC(=O)/C=C/c1ccccc1 | -9 | -47 | -19 | 18 | 18* | 21*
